ChEMBL document CHEMBL1146725, “Discovery and SAR of potent, orally available and brain-penetrable 5,6-dihydro-4H-3-thia-1-aza-benzo[e]azulen- and 4,5-dihydro-6-oxa-3-thia-1-aza-benzo[e]azulen derivatives as neuropeptide Y Y5 receptor antagonists” (Bioorg Med Chem Lett, 2004)
pIC50: −log10 of the molar value. Several values for one entry are separate records, joined by “and”; a condition that tells them apart may be missing. Identical values can stand only once.

Assays:
[1] = molecular target: T1, Neuropeptide Y receptor type 5 (Homo sapiens, UniProt Q15761); assay: (§1) In vitro binding affinity against human neuropeptide Y5 receptor
T1 sequence (Q15761 whole entry): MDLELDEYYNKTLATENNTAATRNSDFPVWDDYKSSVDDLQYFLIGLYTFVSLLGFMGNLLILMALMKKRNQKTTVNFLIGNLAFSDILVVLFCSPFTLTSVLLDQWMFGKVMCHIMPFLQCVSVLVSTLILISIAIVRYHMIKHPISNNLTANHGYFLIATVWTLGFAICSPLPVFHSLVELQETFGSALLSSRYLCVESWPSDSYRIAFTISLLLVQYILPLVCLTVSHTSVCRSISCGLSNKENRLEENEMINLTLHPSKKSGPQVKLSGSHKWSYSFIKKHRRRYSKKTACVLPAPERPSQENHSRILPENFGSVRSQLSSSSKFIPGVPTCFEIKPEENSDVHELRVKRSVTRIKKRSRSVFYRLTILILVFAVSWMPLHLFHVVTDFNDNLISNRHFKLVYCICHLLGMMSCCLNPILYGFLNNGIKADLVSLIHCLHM

[2] = (§2) Concentration (30 mg/kg, p.o.) in rat plasma after 6 hours; format: ADME, organism-based; conditions: plasma, po
How it was run: (§3)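 Male rats (RA238), fasted overnight, given 30 mg/kg by oral gavage (5 mL/kg) in 20% Cremophore EL/water (w/w). Plasma and hypothalamus were sampled at 2 and 6 h post-dose and levels measured by LC-MS. Values are the mean of 3-6 animals per time point, as µg/mL plasma and µg/g hypothalamus.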

[3] = (§4) Concentration (30 mg/kg, p.o.) in rat hypothalamus after 6 hours; format: ADME, organism-based; conditions: hypothalamus, po; how it was run: as §3
[4] = Concentration (30 mg/kg, p.o.) in rat plasma after 2 hours; format: ADME, organism-based; conditions: plasma, po; how it was run: as §3
[5] = (§5) Concentration (30 mg/kg, p.o.) in rat hypothalamus after 2 hours; format: ADME, organism-based; conditions: hypothalamus, po; how it was run: as §3
[6] = molecular target: T1, Neuropeptide Y receptor type 5; assay: as §1; remark: listed apart in the source
How it was run: (§6)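 Reported as IC50 (nM), each value the mean of three separate experiments.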

[7] = molecular target: T1, Neuropeptide Y receptor type 5; assay: In vitro binding affinity against human neuropeptide Y5 receptor measured as Ca+ response; how it was run: as §6
[8] = molecular target: T2, Neuropeptide Y receptor type 5 (Rattus norvegicus, UniProt Q63634); assay: In vitro binding affinity against rat neuropeptide Y5 receptor; how it was run: as §6
T2 sequence (Q63634 whole entry): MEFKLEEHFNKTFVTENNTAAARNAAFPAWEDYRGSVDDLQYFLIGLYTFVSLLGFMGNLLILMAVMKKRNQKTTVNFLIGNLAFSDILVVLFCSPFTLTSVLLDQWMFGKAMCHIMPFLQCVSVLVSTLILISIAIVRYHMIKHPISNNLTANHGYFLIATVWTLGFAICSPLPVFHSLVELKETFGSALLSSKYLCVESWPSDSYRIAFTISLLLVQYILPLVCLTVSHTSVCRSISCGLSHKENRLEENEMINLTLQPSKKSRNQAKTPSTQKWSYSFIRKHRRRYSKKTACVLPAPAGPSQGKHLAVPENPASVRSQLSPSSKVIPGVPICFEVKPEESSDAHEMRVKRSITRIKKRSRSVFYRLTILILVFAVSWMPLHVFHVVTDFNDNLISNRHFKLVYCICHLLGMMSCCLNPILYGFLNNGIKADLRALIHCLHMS

Rattus norvegicus [9] = assay: as §2; format: ADME, organism-based; conditions: in vivo, po, 6 h; how it was run: as §3
Rattus norvegicus [10] = assay: as §4; format: ADME, organism-based; conditions: in vivo, po, 6 h; how it was run: as §3
Rattus norvegicus [11] = assay: as §5; format: ADME, organism-based; conditions: in vivo, po, 2 h; how it was run: as §3

Structure (SMILES)	pIC50 [1]	other results
COCCCNCC(=O)N1CCC(CNc2nc3c(s2)CCCc2ccc(F)cc2-3)CC1	7.82	–
O=C(C1CCOC1)N1CCC(CNc2nc3c(s2)CCCc2ccc(F)cc2-3)CC1 (centres undefined)	9.00	concentration at 6 h [2]: 140 ng/mL; concentration at 6 h [3]: 440 ng/g; concentration at 2 h [4]: 540 ng/mL; concentration at 2 h [5]: 1220 ng/g
CN(CC(=O)N1CCC(CNc2nc3c(s2)CCOc2ccc(F)cc2-3)CC1)CC1CC1	–	pIC50 [6]: 7.74
O=C([C@@H]1CCCO1)N1CCC(CNc2nc3c(s2)CCOc2ccc(F)cc2-3)CC1	–	concentration at 6 h [2]: 140 ng/mL; concentration at 6 h [3]: 640 ng/g; concentration at 2 h [4]: 930 ng/mL; concentration at 2 h [5]: 5480 ng/g; pIC50 [6]: 7.72
CC(C)C(=O)N1CCC(CNc2nc3c(s2)CCCc2ccc(F)cc2-3)CC1	8.70	–
CC(=O)N1CCC(CNc2nc3c(s2)CCCc2ccc(F)cc2-3)CC1	8.70	pIC50 [7]: 6.60; concentration at 6 h [2]: 70 ng/mL; concentration at 6 h [3]: 290 ng/g; concentration at 2 h [4]: 950 ng/mL; concentration at 2 h [5]: 3700 ng/g
COCC(=O)N1CCC(CNc2nc3c(s2)CCCc2ccc(F)cc2-3)CC1	8.70	–
O=C(CNCC1CC1)N1CCC(CNc2nc3c(s2)CCCc2ccc(F)cc2-3)CC1	8.22	–
CC(=O)NC1CCN(CC(=O)Nc2nc3c(s2)CCCc2ccc(F)cc2-3)CC1	7.11	–
O=C(CN1CCCCC1)N1CCC(CNc2nc3c(s2)CCCc2ccc(F)cc2-3)CC1	8.40	concentration at 6 h [2]: 130 ng/mL; concentration at 6 h [3]: 620 ng/g; concentration at 2 h [4]: 240 ng/mL; concentration at 2 h [5]: 1170 ng/g
O=C(N[C@H]1CC[C@H](CNc2nc3c(s2)CCCc2ccc(F)cc2-3)CC1)C1CC1	8.22	–
O=C(CN1CCCCC1)N1CCC(CNc2nc3c(s2)CCCc2ccccc2-3)CC1	8.22	–
O=C(CN1CCOCC1)N1CCC(CNc2nc3c(s2)CCCc2ccc(F)cc2-3)CC1	8.70	–
O=C1CC[C@H](C(=O)N2CCC(CNc3nc4c(s3)CCCc3ccc(F)cc3-4)CC2)O1	8.40	–
CCOCC(=O)N1CCC(CNc2nc3c(s2)CCOc2ccc(F)cc2-3)CC1	7.55	–
CCCCC(=O)N[C@H]1CC[C@H](CNc2nc3c(s2)CCCc2ccc(F)cc2-3)CC1	8.22	–
COCCNCC(=O)N1CCC(CNc2nc3c(s2)CCCc2ccc(F)cc2-3)CC1	8.70	–
O=C1CCCN1[C@H]1CC[C@H](CNc2nc3c(s2)CCCc2ccc(F)cc2-3)CC1	8.30	–
CC(C)C(=O)N1CCC(CNc2nc3c(s2)CCOc2cc(Cl)c(F)cc2-3)CC1	7.00	–
CC(C)C(=O)N1CCC(CNc2nc3c(s2)CCOc2cc(F)c(F)cc2-3)CC1	7.40	–
Cc1ccc2c(c1)-c1nc(NCC3CCN(C(=O)c4ccccn4)CC3)sc1CCO2	7.60	–
Nc1nc2c(s1)-c1ccccc1Sc1ccccc1-2	5.74	–

Structure (SMILES)	pIC50 [1]	other results
CC(C)N1CCN(CC(=O)N[C@H]2CC[C@H](CNc3nc4c(s3)CCCc3ccc(F)cc3-4)CC2)CC1	6.68	–
CCOC(=O)N1CCC(CNc2nc3c(s2)CCCc2ccc(F)cc2-3)CC1	8.40	–
O=C(CN1CCCCC1)N1CCC(CNc2nc3c(s2)CCOc2ccc(F)cc2-3)CC1	–	pIC50 [6]: 7.15
CC(=O)N1CCC(CNc2nc3c(s2)CCOc2ccc(F)cc2-3)CC1	–	pIC50 [6]: 7.16
O=C(CN1CCOCC1)N1CCC(CNc2nc3c(s2)CCOc2ccc(F)cc2-3)CC1	–	pIC50 [6]: 7.39
O=C([C@H]1CCCO1)N1CCC(CNc2nc3c(s2)CCOc2ccc(F)cc2-3)CC1	–	concentration at 6 h [2]: 390 ng/mL; concentration at 6 h [3]: 1080 ng/g; concentration at 2 h [4]: 970 ng/mL; concentration at 2 h [5]: 2440 ng/g; pIC50 [6]: 8.30
O=C(N[C@H]1CC[C@H](CNc2nc3c(s2)CCCc2ccc(F)cc2-3)CC1)c1cccs1	7.82	–
COC[C@@H]1CCCN1CC(=O)N1CCC(CNc2nc3c(s2)CCCc2ccc(F)cc2-3)CC1	8.52	–
COCCC(=O)N1CCC(CNc2nc3c(s2)CCOc2ccc(F)cc2-3)CC1	–	pIC50 [6]: 7.66
CCCCC(=O)N1CCC(CNc2nc3c(s2)CCOc2ccc(C)cc2-3)CC1	8.15	–
CN(C)CC(=O)N[C@H]1CC[C@H](CNc2nc3c(s2)CCCc2ccc(F)cc2-3)CC1	7.09	–
CCCCC(=O)N1CCC(CNc2nc3c(s2)CCOc2cc(F)c(F)cc2-3)CC1	7.42	–
CN(C)S(=O)(=O)NC[C@H]1CC[C@H](Nc2nc3c(s2)-c2ccccc2Sc2ccccc2-3)CC1	7.82	–
CCOCC(=O)N1CCC(CNc2nc3c(s2)CCOc2ccc(C)cc2-3)CC1	7.74	–
Fc1ccc(-c2csc(Nc3ccccc3)n2)cc1	5.80	–
COCC(=O)N1CCC(CNc2nc3c(s2)CCOc2ccc(F)cc2-3)CC1	–	pIC50 [6]: 7.43
O=C(CN1CCCCC1)N[C@H]1CC[C@H](CNc2nc3c(s2)CCCc2ccc(F)cc2-3)CC1	7.54	–
CC(C)C(=O)N1CCC(CNc2nc3c(s2)CCOc2cc(F)c(Cl)cc2-3)CC1	7.89	–
COC(=O)N[C@H]1CC[C@H](CNc2nc3c(s2)CCCc2ccc(F)cc2-3)CC1	8.70	–
CCCN(C)CC(=O)N[C@H]1CC[C@H](CNc2nc3c(s2)CCCc2ccc(F)cc2-3)CC1	8.22	–
CN1CCN(CC(=O)N2CCC(CNc3nc4c(s3)CCCc3ccc(F)cc3-4)CC2)CC1	7.62	–
Cc1ccc2c(c1)-c1nc(NCC3CCN(C(=O)[C@H]4CCCO4)CC3)sc1CCO2	8.30	pIC50 [7]: 7.40; concentration at 6 h [2]: 260 ng/mL; concentration at 6 h [3]: 400 ng/g; concentration at 2 h [4]: 870 ng/mL; concentration at 2 h [5]: 1460 ng/g; pIC50 [8]: 8.54

Structure (SMILES)	pIC50 [1]	other results
COc1ccc2c(c1)-c1nc(NCC3CCN(C(=O)CCN4CCCCC4)CC3)sc1CCO2	5.61	–
CN(C)C(=O)CCCCNc1nc2c(s1)CCCc1ccc(F)cc1-2	7.60	–
Cc1ccc2c(c1)-c1nc(NCC3CCN(C(=O)COC(C)C)CC3)sc1CCO2	7.68	–
O=C([C@H]1CCCO1)N1CCC(CNc2nc3c(s2)CCCc2ccc(F)cc2-3)CC1	8.70	Concentration (Rattus norvegicus [9]): 0.22 µg/mL; concentration at 6 h [2]: 220 ng/mL; Concentration (Rattus norvegicus [10]): 0.67 µg/g; concentration at 6 h [3]: 670 ng/g; Concentration (Rattus norvegicus [11]): 0.86 µg/g and 2.44 µg/g
O=C(c1ccccc1F)N1CCC(CNc2nc3c(s2)CCCc2ccc(F)cc2-3)CC1	7.70	–
CCCCC(=O)N1CCC(CNc2nc3c(s2)CCOc2ccc(OC)cc2-3)CC1	7.77	–
Cc1ccc2c(c1)-c1nc(NCC3CCN(C(=O)[C@@H]4CCCO4)CC3)sc1CCO2	7.77	–
CCCCC(=O)N1CCC(CNc2nc3c(s2)CCOc2ccc(F)cc2-3)CC1	8.15	pIC50 [7]: 7.00; concentration at 6 h [2]: 70 ng/mL; concentration at 6 h [3]: 260 ng/g; concentration at 2 h [4]: 740 ng/mL; concentration at 2 h [5]: 2230 ng/g; pIC50 [8]: 8.22
Cc1ccc2c(c1)-c1nc(NCC3CCN(C(=O)C(C)C)CC3)sc1CCO2	8.30	pIC50 [7]: 7.21; concentration at 6 h [2]: 330 ng/mL; concentration at 6 h [3]: 880 ng/g; concentration at 2 h [4]: 840 ng/mL; concentration at 2 h [5]: 2420 ng/g
CN(C)CC(=O)N1CCC(CNc2nc3c(s2)CCCc2ccc(F)cc2-3)CC1	8.40	–
O=C(CCN1CCCCC1)N[C@H]1CC[C@H](CNc2nc3c(s2)CCCc2ccc(F)cc2-3)CC1	6.82	–
O=C(CN1CCCCC1)N1CCC(CNc2nc3c(s2)CCCc2ccc(Cl)cc2-3)CC1	8.15	–
CN(C)CCCC(=O)N[C@H]1CC[C@H](CNc2nc3c(s2)CCCc2ccc(F)cc2-3)CC1	6.54	–
O=C(CNCC1CCCO1)N1CCC(CNc2nc3c(s2)CCCc2ccc(F)cc2-3)CC1 (centres undefined)	8.22	–
CCCCC(=O)N1CCC(CNc2nc3c(s2)CCOc2cc(F)c(Cl)cc2-3)CC1	7.70	–
O=C(CC1CC1)N[C@H]1CC[C@H](CNc2nc3c(s2)CCCc2ccc(F)cc2-3)CC1	8.22	–
CN(CC(=O)N1CCC(CNc2nc3c(s2)CCCc2ccc(F)cc2-3)CC1)CC1CC1	8.52	–
CN(C)S(=O)(=O)NC[C@H]1CC[C@H](Nc2nc3c(s2)CCSc2ccc(F)cc2-3)CC1	8.52	–
COCCC(=O)N1CCC(CNc2nc3c(s2)CCCc2ccc(F)cc2-3)CC1	8.70	–
CC(=O)C1(c2ccccc2)CCC(CC(=O)Nc2nc3c(s2)CCCc2ccc(F)cc2-3)CC1 (centres undefined)	7.82	–
CS(=O)(=O)NC[C@H]1CC[C@H](Nc2nc(-c3ccc(F)cc3)cs2)CC1	7.64	–
O=C(C1CC1)N1CCC(CNc2nc3c(s2)CCCc2ccc(F)cc2-3)CC1	8.70	–
